# Results from ChEMBL document CHEMBL2034938, “Convenient synthesis of novel geiparvarin analogs with potential anti-cancer activity via click chemistry” (Eur J Med Chem, 2012).
# Experiments:
# HeLa = assay: Cytotoxicity against human HeLa cells by after 48 hrs by MTT assay; format: functional, cell-based
# How it was run: (§1)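 MTT assay; cell lines obtained from Shanghai Institute of Biological Sciences, CAS. Compounds in DMSO stock (10 g/L), diluted in medium just before use. Cells seeded at 8000/well; compound added 24 h later, in duplicate. After 48 h at 37 °C, 5% CO₂, MTT (5 mg/mL in PBS) added for 4 h. Formazan dissolved in DMSO; absorbance read at 570 nm. IC50 taken as the concentration giving 50% growth inhibition.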
# SW480 = assay: Cytotoxicity against human SW480 cells by after 48 hrs by MTT assay; format: functional, cell-based; details: SW480, 48 h; how it was run: as §1
# MDA-MB-231 = assay: Cytotoxicity against human MDA-MB-231 cells by after 48 hrs by MTT assay; format: functional, cell-based; details: MDA-MB-231, 48 h; how it was run: as §1
# [1] = Cytotoxicity against human L02 cells by after 48 hrs by MTT assay; format: cell-based; details: L02, 48 h; how it was run: as §1
# A549 [2] = assay: Cytotoxicity against human A549 cells by after 48 hrs by MTT assay; format: functional, cell-based; details: A549, 48 h; how it was run: as §1
# [3] = Cytotoxicity against human QGY7701 cells by after 48 hrs by MTT assay; format: functional, cell-based; details: QGY7701, 48 h; how it was run: as §1
# SGC-7901 = assay: Cytotoxicity against human SGC7901 cells by after 48 hrs by MTT assay; format: functional, cell-based; details: SGC-7901, 48 h; how it was run: as §1
# A549 [4] = assay: Induction of apoptosis in human A549 cells assessed as early apoptotic cells at 1 uM after 48 hrs by annexinV/propidium iodide staining-based flow cytometric analysis ( Rvb = 0.15%); format: functional
# A549 [5] = assay: Induction of apoptosis in human A549 cells assessed as late apoptotic cells at 4 uM after 48 hrs by annexinV/propidium iodide staining-based flow cytometric analysis (reference value: 0.16%); format: functional
# A549 [6] = assay: Induction of apoptosis in human A549 cells assessed as early apoptotic cells at 2 uM after 48 hrs by annexinV/propidium iodide staining-based flow cytometric analysis ( Rvb = 0.15%); format: functional
# A549 [7] = assay: Induction of apoptosis in human A549 cells assessed as early apoptotic cells at 8 uM after 48 hrs by annexinV/propidium iodide staining-based flow cytometric analysis ( Rvb = 0.15%); format: functional
# A549 [8] = assay: Induction of apoptosis in human A549 cells assessed as necrotic cells at 8 uM after 48 hrs by annexinV/propidium iodide staining-based flow cytometric analysis (reference value: 3.72%); details: A549, 48 h
# A549 [9] = assay: Induction of apoptosis in human A549 cells assessed as viable cells at 2 uM after 48 hrs by annexinV/propidium iodide staining-based flow cytometric analysis ( Rvb = 95.96%); format: functional; details: A549, 48 h, read-out: Activity
# A549 [10] = assay: Induction of apoptosis in human A549 cells assessed as late apoptotic cells at 1 uM after 48 hrs by annexinV/propidium iodide staining-based flow cytometric analysis (reference value: 0.16%); format: functional
# A549 [11] = assay: Induction of apoptosis in human A549 cells assessed as viable cells at 8 uM after 48 hrs by annexinV/propidium iodide staining-based flow cytometric analysis ( Rvb = 95.96%); format: functional; details: A549, 48 h, read-out: Activity
# A549 [12] = assay: Induction of apoptosis in human A549 cells assessed as early apoptotic cells at 4 uM after 48 hrs by annexinV/propidium iodide staining-based flow cytometric analysis ( Rvb = 0.15%); format: functional
# A549 [13] = assay: Induction of apoptosis in human A549 cells assessed as viable cells at 4 uM after 48 hrs by annexinV/propidium iodide staining-based flow cytometric analysis ( Rvb = 95.96%); format: functional; details: A549, 48 h, read-out: Activity
# A549 [14] = assay: Induction of apoptosis in human A549 cells assessed as late apoptotic cells at 2 uM after 48 hrs by annexinV/propidium iodide staining-based flow cytometric analysis (reference value: 0.16%); format: functional
# A549 [15] = assay: Induction of apoptosis in human A549 cells assessed as necrotic cells at 2 uM after 48 hrs by annexinV/propidium iodide staining-based flow cytometric analysis (reference value: 3.72%); details: A549, 48 h
# A549 [16] = assay: Induction of apoptosis in human A549 cells assessed as viable cells at 1 uM after 48 hrs by annexinV/propidium iodide staining-based flow cytometric analysis ( Rvb = 95.96%); format: functional; details: A549, 48 h, read-out: Activity
# A549 [17] = assay: Induction of apoptosis in human A549 cells assessed as necrotic cells at 4 uM after 48 hrs by annexinV/propidium iodide staining-based flow cytometric analysis (reference value: 3.72%); details: A549, 48 h
# A549 [18] = assay: Induction of apoptosis in human A549 cells assessed as late apoptotic cells at 8 uM after 48 hrs by annexinV/propidium iodide staining-based flow cytometric analysis (reference value: 0.16%); format: functional
# A549 [19] = assay: Induction of apoptosis in human A549 cells after 48 hrs by annexinV/propidium iodide staining-based flow cytometric analysis; format: functional, cell-based
SMILES,IC50 (HeLa) [µM],IC50 (SW480) [µM],IC50 (MDA-MB-231) [µM],IC50 [1] [µM],IC50 (A549 [2]) [µM],IC50 [3] [µM],IC50 (SGC-7901) [µM],other results
C#CCOc1ccc2c(=O)ccoc2c1,64.7,> 100,> 100,> 300,> 100,58.5,> 100,–
Cc1ccc(Cn2cc(COc3ccc4c(=O)ccoc4c3)nn2)cc1,> 100,10.4,> 100,> 300,50.7,68.5,> 100,–
O=c1ccoc2cc(OCc3cn(Cc4ccc(Cl)cc4)nn3)ccc12,37.6,> 100,> 100,> 300,> 100,41.7,> 100,–
N#Cc1ccc(Cn2cc(COc3ccc4c(=O)ccoc4c3)nn2)cc1,> 100,> 100,> 100,> 300,> 100,> 100,> 100,–
Cc1cccc(Cn2cc(COc3ccc4c(=O)ccoc4c3)nn2)c1,> 100,11.7,16,> 300,20.3,22.4,> 100,–
O=c1ccoc2cc(OCc3cn(Cc4ccc(Br)cc4)nn3)ccc12,> 100,37.5,> 100,> 300,> 100,96.4,> 100,–
C/C(=C\COc1ccc2ccc(=O)oc2c1)C1=CC(=O)C(C)(C)O1 [GEIPARVARIN],9.09,20.3,9.88,> 300,18,17.7,7.59,Activity (A549 [4]): 6.19%; Activity (A549 [5]): 4.27%; Activity (A549 [6]): 11.51%; Activity (A549 [7]): 25.25%; necrotic cells at 8 µM (A549 [8]): 5.87%; viability at 2 µM (A549 [9]): 77%; Activity (A549 [10]): 1.32%; viability at 8 µM (A549 [11]): 65.3%; Activity (A549 [12]): 18.87%; viability at 4 µM (A549 [13]): 71.7%; Activity (A549 [14]): 5.25%; necrotic cells at 2 µM (A549 [15]): 4.26%; viability at 1 µM (A549 [16]): 90.7%; necrotic cells at 4 µM (A549 [17]): 5.13%; Activity (A549 [18]): 3.56%
O=c1ccoc2cc(OCc3cn(Cc4ccc([N+](=O)[O-])cc4)nn3)ccc12,25.7,19.3,–,> 300,> 100,> 100,> 100,–
O=c1ccoc2cc(OCc3cn(Cc4ccccc4Br)nn3)ccc12,14.5,> 100,> 100,> 300,> 100,> 100,> 100,–
O=c1ccoc2cc(OCc3cn(Cc4ccccc4F)nn3)ccc12,> 100,11.4,–,> 300,10.8,36.9,> 100,–
O=c1ccoc2cc(OCc3cn(Cc4cccc(F)c4)nn3)ccc12,7.55,> 100,> 100,> 300,> 100,> 100,> 100,–
O=c1ccoc2cc(OCc3cn(Cc4cccc(Cl)c4)nn3)ccc12,> 100,12.9,> 100,> 300,13.7,28.4,> 100,–
O=c1ccoc2cc(OCc3cn(Cc4ccc(F)cc4)nn3)ccc12,12,11.2,> 100,> 300,> 100,14.4,> 100,–
N#Cc1cccc(Cn2cc(COc3ccc4c(=O)ccoc4c3)nn2)c1,> 100,> 100,> 100,> 300,14.3,24.4,> 100,–
Cc1ccccc1Cn1cc(COc2ccc3c(=O)ccoc3c2)nn1,15.3,> 100,> 100,> 300,> 100,> 100,> 100,–
O=c1ccoc2cc(OCc3cn(Cc4ccccc4)nn3)ccc12,> 100,42.9,> 100,> 300,> 100,> 100,> 100,–
COc1ccc(Cn2cc(COc3ccc4c(=O)ccoc4c3)nn2)cc1,14.4,20.4,> 100,> 300,16.5,56.6,> 100,–
O=c1ccoc2cc(OCc3cn(Cc4cccc(Br)c4)nn3)ccc12,> 100,> 100,> 100,> 300,> 100,17.6,> 100,–
CC(C)(C)c1ccc(Cn2cc(COc3ccc4c(=O)ccoc4c3)nn2)cc1,17.6,28.8,> 100,> 300,> 100,> 100,> 100,–
O=c1ccoc2cc(OCc3cn(Cc4cccc([N+](=O)[O-])c4)nn3)ccc12,17.3,> 100,> 100,> 300,9.45,14.1,> 100,Activity (A549 [4]): 8.07%; Activity (A549 [5]): 6.36%; Activity (A549 [6]): 10.87%; Activity (A549 [7]): 21.54%; necrotic cells at 8 µM (A549 [8]): 4.16%; viability at 2 µM (A549 [9]): 80.1%; Activity (A549 [10]): 3%; viability at 8 µM (A549 [11]): 70.6%; Activity (A549 [12]): 13.55%; viability at 4 µM (A549 [13]): 74.7%; Activity (A549 [14]): 3.39%; necrotic cells at 2 µM (A549 [15]): 5.68%; viability at 1 µM (A549 [16]): 86.7%; necrotic cells at 4 µM (A549 [17]): 5.44%; Activity (A549 [18]): 5.68%
O=c1ccoc2cc(OCc3cn(Cc4ccc(Cl)cc4Cl)nn3)ccc12,80.6,> 100,> 100,> 300,5.26,13.3,> 100,Activity (A549 [4]): 7.13%; Activity (A549 [5]): 3.55%; Activity (A549 [6]): 17.62%; Activity (A549 [7]): 29.73%; necrotic cells at 8 µM (A549 [8]): 1.64%; viability at 2 µM (A549 [9]): 76.4%; Activity (A549 [10]): 2.31%; Activity (A549 [19]): Dose-dependent effect; viability at 8 µM (A549 [11]): 65.3%; Activity (A549 [12]): 28.45%; viability at 4 µM (A549 [13]): 65.8%; Activity (A549 [14]): 3.56%; necrotic cells at 2 µM (A549 [15]): 2.42%; viability at 1 µM (A549 [16]): 88.4%; necrotic cells at 4 µM (A549 [17]): 2.19%; Activity (A549 [18]): 3.33%
O=c1ccoc2cc(OCc3cn(Cc4ccccc4Cl)nn3)ccc12,> 100,23.5,–,> 300,> 100,19.7,> 100,–
O=c1[nH]cc(F)c(=O)[nH]1 [FLUOROURACIL],–,–,–,46.6,–,–,6.04,–
